According to ChEMBL document CHEMBL3875205, “Macrocyclic MEK1/2 inhibitor with efficacy in a mouse model of cardiomyopathy caused by lamin A/C gene mutation” (Bioorg Med Chem, 2017):

Assays:
[1] = Effect on body mass in LmnaH222P/H222P mouse model of cardiomyopathy at 3 mg/kg/day, po administered 6 days per week via gavage starting from 14 weeks of age up to 20 weeks of age (reference value: 23.19 +/- 0.43); type: ADME, organism-based, Heart; conditions: in vivo
[2] = Effect on body mass in LmnaH222P/H222P mouse model of cardiomyopathy at 6 mg/kg/day, po administered 6 days per week via gavage starting from 14 weeks of age up to 20 weeks of age (reference value: 23.19 +/- 0.43); type: ADME, organism-based, Heart; conditions: in vivo
Mus musculus [3] = test: Toxicity in LmnaH222P/H222P mouse model of cardiomyopathy assessed as serum alkaline phosphatase activity at 3 mg/kg/day, po administered 6 days per week via gavage starting from 14 weeks of age up to 20 weeks of age (reference value: 91.5 +/- 6.99 U/L); type: organism-based, Heart; conditions: in vivo
Mus musculus [4] = test: Toxicity in LmnaH222P/H222P mouse model of cardiomyopathy assessed as serum alkaline phosphatase activity at 6 mg/kg/day, po administered 6 days per week via gavage starting from 14 weeks of age up to 20 weeks of age (reference value: 91.5 +/- 6.99 U/L); type: organism-based, Heart; conditions: in vivo
Mus musculus [5] = test: Toxicity in LmnaH222P/H222P mouse model of cardiomyopathy assessed as serum alanine aminotransferase activity at 3 mg/kg/day, po administered 6 days per week via gavage starting from 14 weeks of age up to 20 weeks of age (reference value: 56 +/- 10.55 U/L); type: organism-based, Heart; conditions: in vivo
Mus musculus [6] = test: Toxicity in LmnaH222P/H222P mouse model of cardiomyopathy assessed as serum alanine aminotransferase activity at 6 mg/kg/day, po administered 6 days per week via gavage starting from 14 weeks of age up to 20 weeks of age (reference value: 56 +/- 10.55 U/L); type: organism-based, Heart; conditions: in vivo
Mus musculus [7] = test: Toxicity in LmnaH222P/H222P mouse model of cardiomyopathy assessed as total bilirubin content in serum at 3 mg/kg/day, po administered 6 days per week via gavage starting from 14 weeks of age up to 20 weeks of age (reference value: 0.36 +/- 0.02 mg/L); type: organism-based, Heart; conditions: in vivo
Mus musculus [8] = test: Toxicity in LmnaH222P/H222P mouse model of cardiomyopathy assessed as total bilirubin content in serum at 6 mg/kg/day, po administered 6 days per week via gavage starting from 14 weeks of age up to 20 weeks of age (reference value: 0.36 +/- 0.02 mg/L); type: organism-based, Heart; conditions: in vivo
Mus musculus [9] = test: Toxicity in LmnaH222P/H222P mouse model of cardiomyopathy assessed as serum amylase activity at 3 mg/kg/day, po administered 6 days per week via gavage starting from 14 weeks of age up to 20 weeks of age (reference value: 1102 +/- 53.63 U/L); type: organism-based, Heart; conditions: in vivo
Mus musculus [10] = test: Toxicity in LmnaH222P/H222P mouse model of cardiomyopathy assessed as serum amylase activity at 6 mg/kg/day, po administered 6 days per week via gavage starting from 14 weeks of age up to 20 weeks of age (reference value: 1102 +/- 53.63 U/L); type: organism-based, Heart; conditions: in vivo
Mus musculus [11] = test: Toxicity in LmnaH222P/H222P mouse model of cardiomyopathy assessed as blood urea nitrogen level at 3 mg/kg/day, po administered 6 days per week via gavage starting from 14 weeks of age up to 20 weeks of age (reference value: 17.98 +/- 0.94 mg/dl); type: organism-based, Heart; conditions: in vivo
Mus musculus [12] = test: Toxicity in LmnaH222P/H222P mouse model of cardiomyopathy assessed as blood urea nitrogen level at 6 mg/kg/day, po administered 6 days per week via gavage starting from 14 weeks of age up to 20 weeks of age (reference value: 17.98 +/- 0.94 mg/dl); type: organism-based, Heart; conditions: in vivo
Mus musculus [13] = test: Toxicity in LmnaH222P/H222P mouse model of cardiomyopathy assessed as serum creatinine level at 3 mg/kg/day, po administered 6 days per week via gavage starting from 14 weeks of age up to 20 weeks of age (reference value: 0.45 +/- 0.01 mg/dl); type: organism-based, Heart; conditions: in vivo
Mus musculus [14] = test: Toxicity in LmnaH222P/H222P mouse model of cardiomyopathy assessed as serum creatinine level at 6 mg/kg/day, po administered 6 days per week via gavage starting from 14 weeks of age up to 20 weeks of age (reference value: 0.45 +/- 0.01 mg/dl); type: organism-based, Heart; conditions: in vivo
Mus musculus [15] = test: Toxicity in LmnaH222P/H222P mouse model of cardiomyopathy assessed as ratio of blood urea nitrogen to serum creatinine at 3 mg/kg/day, po administered 6 days per week via gavage starting from 14 weeks of age up to 20 weeks of age (reference value: 20.14 +/- 1.25); type: organism-based, Heart; conditions: in vivo
Mus musculus [16] = test: Toxicity in LmnaH222P/H222P mouse model of cardiomyopathy assessed as ratio of blood urea nitrogen to serum creatinine at 6 mg/kg/day, po administered 6 days per week via gavage starting from 14 weeks of age up to 20 weeks of age (reference value: 20.14 +/- 1.25); type: organism-based, Heart; conditions: in vivo
Mus musculus [17] = test: Hepatotoxicity in LmnaH222P/H222P mouse model of cardiomyopathy assessed as hepatocyte necrosis at 3 to 6 mg/kg/day, po administered 6 days per week via gavage starting from 14 weeks of age up to 20 weeks of age by hematoxylin and eosin staining based assay; type: toxicity, organism-based; conditions: hepatocytes
Method in brief: (§1)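 Liver, kidney and spleen from male Lmna H222P/H222P mice given vehicle or 3 or 6 mg/kg/day by gavage 6 days/week from 14 to 20 weeks. Tissues were fixed in 4% formaldehyde for 48 h, paraffin-embedded, sectioned at 5 μm and stained with hematoxylin and eosin. Findings were recorded for each individual sample.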

Mus musculus [18] = test: Hepatotoxicity in LmnaH222P/H222P mouse model of cardiomyopathy assessed as inflammation at 3 to 6 mg/kg/day, po administered 6 days per week via gavage starting from 14 weeks of age up to 20 weeks of age by hematoxylin and eosin staining based assay; type: toxicity, organism-based; conditions: in vivo; method in brief: as §1
Mus musculus [19] = test: Hepatotoxicity in LmnaH222P/H222P mouse model of cardiomyopathy assessed as cholestasis at 3 to 6 mg/kg/day, po administered 6 days per week via gavage starting from 14 weeks of age up to 20 weeks of age by hematoxylin and eosin staining based assay; type: toxicity, organism-based; conditions: in vivo; method in brief: as §1
Mus musculus [20] = test: Nephrotoxicity in LmnaH222P/H222P mouse model of cardiomyopathy assessed as glomeruli abnormalities at 3 to 6 mg/kg/day, po administered 6 days per week via gavage starting from 14 weeks of age up to 20 weeks of age by hematoxylin and eosin staining based assay; type: toxicity, organism-based; conditions: in vivo; method in brief: as §1
Mus musculus [21] = test: Nephrotoxicity in LmnaH222P/H222P mouse model of cardiomyopathy assessed as interstitial nephritis at 3 to 6 mg/kg/day, po administered 6 days per week via gavage starting from 14 weeks of age up to 20 weeks of age by hematoxylin and eosin staining based assay; type: toxicity, organism-based; conditions: in vivo; method in brief: as §1
Mus musculus [22] = test: Toxicity in LmnaH222P/H222P mouse model of cardiomyopathy assessed as appearance of hemosiderin-laden macrophages in spleen at 3 to 6 mg/kg/day, po administered 6 days per week via gavage starting from 14 weeks of age up to 20 weeks of age by hematoxylin and eosin staining based assay; type: organism-based; conditions: in vivo; method in brief: as §1
Mus musculus [23] = test: Protective activity in LmnaH222P/H222P mouse model of cardiomyopathy assessed as mean survival days at 3 mg/kg, po administered 6 days per week via gavage starting from 10 weeks of age continued up to mouse death (reference value: 202 day); type: functional, Heart
Mus musculus [24] = test: Protective activity in LmnaH222P/H222P mouse model of cardiomyopathy assessed as mean survival days at 6 mg/kg, po administered 6 days per week via gavage starting from 10 weeks of age continued up to mouse death (reference value: 202 day); type: functional, Heart
[25] = molecular target: Dual specificity mitogen-activated protein kinase kinase; MEK1/2 (Homo sapiens, UniProt P36507+Q02750); test: Inhibition of MEK1/2 in human HT-29 cells assessed as reduction in cell proliferation after 72 hrs by CellTiter-Glo assay; type: cell-based
Method in brief: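 HT-29 cells were plated at 2,000/well in DMEM or RPMI with 10% FBS and left overnight at 37°C, 5% CO2. Medium was replaced with compound at 3-fold dilutions from 3.3 µM to 4.5 nM. After 72 h, viability was read by CellTiter-Glo luminescence and IC50 calculated.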

For `O=S1(=O)Nc2c(cc(F)c(F)c2Nc2ccc(I)cc2F)OCC(O)C(O)CC12CC2` (single isomer, unassigned; form 1), the Activity [1] was 24.06, the Activity [2] was 22.93 and the Activity (Mus musculus [3]) was 104.5 U/L. For the same compound, the Activity (Mus musculus [4]) was 113 U/L, the Activity (Mus musculus [5]) was 69.6 U/L and the Activity (Mus musculus [6]) was 69.6 U/L. For the same compound, the Activity (Mus musculus [7]) was 0.32 mg/L, the Activity (Mus musculus [8]) was 0.37 mg/L and the Activity (Mus musculus [9]) was 1372 U/L. The Activity (Mus musculus [10]) was 1086 U/L, the Activity (Mus musculus [11]) was 18.04 mg/dL and the Activity (Mus musculus [12]) was 19.12 mg/dL. For the same compound, the Activity (Mus musculus [13]) was 0.46 mg/dL, the Activity (Mus musculus [14]) was 0.46 mg/dL and the Ratio (Mus musculus [15]) was 19.66. The Ratio (Mus musculus [16]) was 20.77, the Activity (Mus musculus [17]) was “Non-Toxic” and the Activity (Mus musculus [18]) was “Non-Toxic”. The Activity (Mus musculus [19]) was “Non-Toxic”, the Activity (Mus musculus [20]) was “Non-Toxic” and the Activity (Mus musculus [21]) was “Non-Toxic”. For the same compound, the Activity (Mus musculus [22]) was “Non-Toxic”, the MSD (Mus musculus [23]) was 225 days and the MSD (Mus musculus [24]) was 225 days. The IC50 [25] was 0.016 µM.
